Data from ChEMBL document CHEMBL4414575, “Yangpumicins F and G, Enediyne Congeners from Micromonospora yangpuensis DSM 45577” (J Nat Prod, 2019).
≈ marks a conversion by molar mass, not a printed value. Calls of active or inactive are those of the source. The calls are words filed in the database; no cut-off is given here.

Columns and labels:
Staphylococcus aureus [1] = assay: Antimicrobial activity against Methicillin-resistant Staphylococcus aureus incubated for 18 hrs by resazurin staining based microbroth dilution assay; assay type: functional
Procedure, shortened: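 Overnight culture diluted to 106 CFU/mL in LB broth, mixed 1:1 with compound serially diluted in LB on the plate from DMSO stock (1–512 ng/mL and 1–512 pg/mL series; vancomycin 0.03125–16 μg/mL). Incubated 37 °C for 18 h, then resazurin added to read growth; MIC taken from broth microdilution, duplicate per plate. Strain is a local hospital MRSA isolate.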

SK-BR-3 [2] = assay: Cytotoxicity against human SKBR3 cells assessed as inhibition of cell viability incubated for 72 hrs by MTT assay; assay type: functional, cell-based; details: SK-BR-3, 72 h
Procedure, shortened: (§1)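 Cells seeded at 2,000–4,000 per well and left 24 h. They are then exposed to a range of compound concentrations for 72 h. Survival is read by adding CCK-8 solution and measuring absorbance at 450 nm. Mitomycin is the reference control.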

Caco-2 [3] = assay: Cytotoxicity against human Caco2 cells assessed as inhibition of cell viability incubated for 72 hrs by MTT assay; assay type: functional, cell-based; details: Caco-2, 72 h; procedure, shortened: as §1
A549 = assay: Cytotoxicity against human A549 cells assessed as inhibition of cell viability incubated for 72 hrs by MTT assay; assay type: functional, cell-based; details: A549, 72 h; procedure, shortened: as §1
Staphylococcus aureus [4] = assay: Antimicrobial activity against Staphylococcus aureus ATCC 29213 incubated for 18 hrs by resazurin staining based microbroth dilution assay; assay type: functional; details: ATCC 29213, 18 h
Procedure, shortened: (§2)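 Strains grown overnight, diluted to 10^6 CFU/mL in LB broth. Compounds in DMSO, serially diluted in LB (pg/mL to ng/mL range), mixed 1:1 with bacterial suspension. Vancomycin is the reference, 0.03125–16 μg/mL. Plates incubated 37 °C for 18 h, then resazurin added for read-out. Duplicates per plate.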

Jurkat = assay: Cytotoxicity against human Jurkat cells assessed as inhibition of cell viability incubated for 72 hrs by MTT assay; assay type: functional, cell-based; procedure, shortened: as §1
Escherichia coli = assay: Antimicrobial activity against Escherichia coli incubated for 18 hrs by resazurin staining based microbroth dilution assay; assay type: functional; procedure, shortened: as §2
SK-BR-3 [5] = assay: Potency index, ratio of YPM G IC50 to compound IC50 for cytotoxicity against human SKBR3 cells by MTT assay; assay type: functional
Caco-2 [6] = assay: Potency index, ratio of YPM G IC50 to compound IC50 for cytotoxicity against human Caco2 cells by MTT assay; assay type: functional
Staphylococcus aureus [7] = assay: Potency index, ratio of MIC for vancomycin to MIC for test compound for antimicrobial activity against Staphylococcus aureus ATCC 29213; assay type: functional
Procedure, shortened: (§3)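 Overnight bacterial cultures diluted to 10^6 CFU/mL in LB broth, mixed 1:1 with LB holding serial dilutions of test compound (DMSO stocks, 1–512 pg/mL and 1–512 ng/mL series) or vancomycin (0.03125–16 μg/mL). Incubated 37 °C, 18 h, then resazurin added for read-out. Run in duplicate per plate. Index is vancomycin MIC divided by test-compound MIC.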

SK-BR-3 [8] = assay: Cytotoxicity against human SKBR3 cells assessed as inhibition of cell viability incubated for 8 hrs by rapid killing based MTT assay; assay type: functional
Procedure, shortened: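 Seeding was 2,000–4,000 cells/well, with 24 h attachment. Compound exposure at varying concentrations lasted only 8 h. Viability was read by CCK-8 absorbance at 450 nm. Mean ± SD of three replicates, with curves fitted.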

Staphylococcus aureus [9] = assay: Potency index, ratio of MIC for vancomycin to MIC for test compound for antimicrobial activity against Methicillin-resistant Staphylococcus aureus; assay type: functional; procedure, shortened: as §3

| SMILES | MIC (Staphylococcus aureus [1]) | IC50 (SK-BR-3 [2]) | IC50 (Caco-2 [3]) | IC50 (A549) | MIC (Staphylococcus aureus [4]) | IC50 (Jurkat) | MIC (Escherichia coli) | Ratio IC50 (SK-BR-3 [5]) | Ratio IC50 (Caco-2 [6]) | Ratio IC50 (Staphylococcus aureus [7]) | Activity (SK-BR-3 [8]) | Ratio IC50 (Staphylococcus aureus [9]) |
| --- | --- | --- | --- | --- | --- | --- | --- | --- | --- | --- | --- | --- |
| O=C1c2ccccc2C(=O)c2c3c(cc(O)c21)[C@@]12O[C@@]1([C@H](O)CO)[C@H](C#C/C=C\C#C[C@H]2O)N3 | 0.002 ng/mL (≈ 0.00439 nM) | 24.2 nM | 55.2 nM | 3.41 nM | 0.002 ng/mL (≈ 0.00439 nM) | 0.62 nM | – | – | – | – | – | – |
| CO[C@@]12[C@H](COC(N)=O)C3=C(C(=O)C(C)=C(N)C3=O)N1C[C@@H]1N[C@@H]12 [MITOMYCIN] | – | 1000 nM | 5800 nM | 270 nM | – | 430 nM | – | – | – | – | – | – |
| CN[C@H](CC(C)C)C(=O)N[C@H]1C(=O)N[C@@H](CC(N)=O)C(=O)N[C@H]2C(=O)N[C@H]3C(=O)N[C@H](C(=O)N[C@H](C(=O)O)c4cc(O)cc(O)c4-c4cc3ccc4O)[C@H](O)c3ccc(c(Cl)c3)Oc3cc2cc(c3O[C@@H]2O[C@H](CO)[C@@H](O)[C@H](O)[C@H]2O[C@H]2C[C@](C)(N)[C@H](O)[C@H](C)O2)Oc2ccc(cc2Cl)[C@H]1O [VANCOMYCIN] | – | – | – | – | – | – | > 16000 ng/mL | – | – | – | – | – |
| O=C1c2cccc(O)c2C(=O)c2c3c(cc(O)c21)[C@@]12O[C@@]1([C@H](O)CO)[C@H](C#C/C=C\C#C[C@H]2O)N3 | < 0.001 ng/mL | 2.56 nM | 3.16 nM | 0.24 nM | < 0.001 ng/mL | 0.17 nM | 0.032 ng/mL (≈ 0.0679 nM) | 10 | 10 | 1000000 | Active | 1000000 |
| C[C@@H](O)[C@@]12O[C@]13c1cc(O)c4c(c1N[C@H]2C#C/C=C\C#C[C@H]3O)C(=O)c1c(O)cccc1C4=O | < 0.001 ng/mL | 0.86 nM | 3.4 nM | 0.02 nM | < 0.001 ng/mL | 0.24 nM | 0.128 ng/mL (≈ 0.281 nM) | 10 | 10 | 1000000 | Active | 1000000 |
